Here are results for 15 molecules from ChEMBL document CHEMBL1152740, “Synthesis and pharmacological activities of some sesquiterpene quinones and hydroquinones” (Bioorg Med Chem, 2009).

Data set [1] in a line: Growth inhibition of human HM02 cells. Format: functional. Summed up:
(§1)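 GI50 or CC50 values were read from mean dose-response curves, with 4 parallels per concentration.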

Data set [2] deals with MCF7. As to the kind of experiment: Growth inhibition of human MCF7 cells. Format: functional. Summed up: as §1
The subject of data set [3] is K562. Nature of the data set: Antiproliferative activity against human K562 cells. Type of data set: functional. Summed up:
as §1

Data set [4] deals with L929. Nature of the data set: Antiproliferative activity against mouse L929 cells. Type of data set: cell-based. Summed up:
as §1

The target in data set [5] is Dehydrogenase/reductase SDR family member 9 (Homo sapiens) (UniProt Q9BPW9). Nature of the data set: Inhibition of 3alpha-HSD.
Sequence of Dehydrogenase/reductase SDR family member 9 (Homo sapiens) (Q9BPW9 whole entry): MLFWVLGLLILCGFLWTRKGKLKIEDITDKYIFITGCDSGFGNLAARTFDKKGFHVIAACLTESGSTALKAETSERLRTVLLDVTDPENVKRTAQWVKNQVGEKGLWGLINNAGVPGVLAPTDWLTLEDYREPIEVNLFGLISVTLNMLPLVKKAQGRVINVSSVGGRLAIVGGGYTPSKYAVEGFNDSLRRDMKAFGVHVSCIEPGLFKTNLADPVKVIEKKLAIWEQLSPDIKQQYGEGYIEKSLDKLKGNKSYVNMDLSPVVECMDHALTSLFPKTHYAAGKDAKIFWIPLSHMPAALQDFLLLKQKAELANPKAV
In data set [6] the test system is HepG2. As to the kind of experiment: Growth inhibition of human HepG2 cells. Format: functional. Summed up: as §1
Data set [7] has as its system HeLa. Nature of the data set: Cytotoxicity against human HeLa cells. Type of data set: functional. Summed up:
as §1

The test system of data set [8] is Neutrophil. As to the kind of experiment: Inhibition of serum-opsonized zymosan-stimulated ROS production in bovine neutrophils by luminol-dependent chemiluminescence assay. Format: functional, cell-based. Particulars: Bos taurus.
For data set [9], the target named is T1, Prostaglandin G/H synthase 2 (Homo sapiens, UniProt P35354).
T1 sequence (P35354 whole entry): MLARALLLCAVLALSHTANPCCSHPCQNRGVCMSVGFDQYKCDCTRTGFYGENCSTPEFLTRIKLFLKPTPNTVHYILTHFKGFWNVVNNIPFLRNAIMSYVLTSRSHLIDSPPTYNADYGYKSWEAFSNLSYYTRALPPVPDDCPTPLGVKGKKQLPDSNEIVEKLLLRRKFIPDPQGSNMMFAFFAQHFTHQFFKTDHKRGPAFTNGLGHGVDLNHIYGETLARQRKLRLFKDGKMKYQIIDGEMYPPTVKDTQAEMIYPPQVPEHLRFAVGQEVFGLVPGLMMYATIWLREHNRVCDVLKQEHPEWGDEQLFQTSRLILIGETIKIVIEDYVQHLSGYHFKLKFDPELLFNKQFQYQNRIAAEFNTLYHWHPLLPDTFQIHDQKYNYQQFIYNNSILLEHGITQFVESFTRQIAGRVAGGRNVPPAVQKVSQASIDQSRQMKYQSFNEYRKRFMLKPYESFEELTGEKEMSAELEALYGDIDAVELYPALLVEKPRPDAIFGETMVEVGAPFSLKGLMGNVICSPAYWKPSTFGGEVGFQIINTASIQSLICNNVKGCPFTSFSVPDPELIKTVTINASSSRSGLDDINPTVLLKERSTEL

Structures are written as SMILES. In brackets after ≈: the same amount, converted by molar mass. Activity calls are given as the source filed them. No cut-off for these calls is given here.

For `C=C1CC[C@@H]2C(C)(C)CCC[C@@]2(C)[C@@H]1CC1=C(O)C(=O)C=C(OC)C1=O` (racemic), the GI50 (usually the concentration at which growth is held to half of that of the control) in data set [1] amounted to 5.3 µg/mL (≈ 14.8 µM); in data set [2] it was 2.4 µg/mL (≈ 6.69 µM); in data set [3], 8.4 µM; in data set [4], 20.9 µM; in [6], 6 µg/mL (≈ 16.7 µM). Besides, the outcome in data set [5] was Active. Besides, the CC50 (usually the concentration giving 50% cytotoxicity) in data set [7] is 72.1 µM.

As to `CC1=CC[C@@H]2C(C)(C)CCC[C@@]2(C)[C@@H]1CC1=CC(=O)C=CC1=O`, the outcome in data set [8] and in data set [5] was Active.

Take `CC1=CC[C@@H]2C(C)(C)CCC[C@@]2(C)[C@@H]1Cc1cc(O)ccc1O`: in [8], the result was Active.

On to `COc1ccc(O)c(O)c1/C=C1\[C@@H](C)CC[C@H]2C(C)(C)CCC[C@]12C` (racemic) [(+/-)-WIEDENDIOL B], for which the IC50 (usually the midpoint of a concentration-inhibition curve) in data set [9] is 0.7 µM. Besides, the GI50 in data set [3] worked out at 35.8 µM; in data set [4], 63.1 µM. Also, in data set [5], the result was Active. The molecule further registered a CC50 in data set [7] of 38.1 µM.

As for `COC1=CC(=O)C(OC)=C(/C=C2\[C@@H](C)CC[C@H]3C(C)(C)CCC[C@]23C)C1=O`, the GI50 in data set [3] came to 20.7 µM; in data set [4], 41.6 µM. In [7], the CC50 amounted to 75.3 µM.

For `COC1=CC(=O)C(=O)C(C[C@@]2(C)C3=C(CC[C@@H]2C)C(C)(C)CCC3)=C1OC` (racemic), the GI50 in [3] was determined as 26.6 µM; in [4] it was 73.4 µM. Further, in data set [5], the result was Active. The molecule further showed a CC50 in data set [7] of 61.3 µM.

For the molecule `COc1ccc(O)c(O)c1C[C@@]1(C)C2=C(CC[C@@H]1C)C(C)(C)CCC2` (racemic) [SESQUITERPENE HYDROQUINONE], the values for the GI50 in data set [3] and in [4] were 25.6 µM and 59.9 µM, respectively. The molecule also registered a CC50 in data set [7] of 41.3 µM.

With `COC1=CC(=O)C(O)=C(C[C@@]2(C)C3=C(CC[C@@H]2C)C(C)(C)CCC3)C1=O` (racemic), the GI50 in data set [3] stood at 6.1 µM; in data set [4], 14 µM. The molecule further had a CC50 in data set [7] of 62.3 µM.

As for `COC1=CC(=O)C(O)=C(/C=C2\[C@@H](C)CC[C@H]3C(C)(C)CCC[C@]23C)C1=O` (racemic), the GI50 in data set [1] was determined as 3.1 µg/mL (≈ 8.65 µM); in [2], 2.6 µg/mL (≈ 7.25 µM); in data set [3], 13.4 µM; in data set [4] it was 27.1 µM; in [6], 3.6 µg/mL (≈ 10 µM). Moreover, in [5], the outcome was Active. The CC50 in data set [7] worked out at 75.1 µM.

For the molecule `COc1cccc2c1C(=O)c1c(O)c3c(c(O)c1C2=O)C[C@@](O)(C(=O)CO)C[C@@H]3O[C@H]1C[C@H](N)[C@H](O)[C@H](C)O1` [DOXORUBICIN], the values for the concentration for 50% growth inhibition (GI50) in data set [3] and in [4] were 1 µM and 1.2 µM, respectively. Moreover, the CC50 in data set [7] stood at 2 µM.

Turning to `COc1c(C[C@H]2C(C)=CC[C@H]3C(C)(C)CCC[C@]23C)cc2c(c1C=O)OCO2` (racemic) [PROTECTED SIPHONODICTYAL C], the figures for the GI50 in [3] and in data set [4] were 21.1 µM and 24 µM, respectively. The outcome in data set [5] was Active. In [7], this molecule came in with a CC50 of 41.4 µM.

On to `C=C1CC[C@@H]2C(C)(C)CCC[C@@]2(C)[C@@H]1CC1=CC(=O)C=CC1=O`, for which, in [8], the result was Active.

As for `CC1=CC[C@H]2C(C)(C)CCC[C@]2(C)[C@H]1/C=C1\C=C2OCOC2=CC1=O` (racemic), the results for the GI50 in [3] and in [4] were 3.5 µM and 6.2 µM, respectively. Also, the result in [5] was Active. Moreover, half-maximal cytotoxicity in data set [7] (CC50) was put at 7.4 µM.

As for `C=C1CC[C@H]2C(C)(C)CCC[C@]2(C)[C@H]1/C=C1\C=C2OCOC2=CC1=O` (racemic) [SESQUITERPENE CYCLOHEXADIENONE], the GI50 in data set [3] stood at 6.2 µM; in data set [4] it was 12.9 µM. Further, the CC50 in [7] was 20.6 µM.

As to `C=C1CC[C@@H]2C(C)(C)CCC[C@@]2(C)[C@@H]1Cc1cc(O)ccc1O`, the outcome in data set [8] and in data set [5] was Active.
